# Laboratory results as given in publication PMC2831214 (Nature chemical biology, 2010).
# “Also recorded” adds a separate entry of the source. Numbered stars: 1 amine (or outer) side, 2 acyl side, 3 side chain; on linkers, the order of the positions; unused ones are H or OH. Bridge positions count the residues as written; N and C are the ends. Square brackets hold non-standard residues; d marks the D form. Peptide text beside a SMILES is read from it. I, II: the chains in the order shown. Actinocin(9to1) = Cc1c2oc3c(C)ccc(C(=O)[*:1])c3nc-2c(C(=O)[*:2])c(N)c1=O; NMeV = CN[C@H](C(=O)O)C(C)C; Sar = CNCC(=O)O
# Columns and labels:
# [1] = system: translation in vitro; assay: In vitro translation; type: biochemical
# [2] = system: HeLa, MDA-MB231 and Jurkat T cells; assay: Cell proliferation screen by [3H]-thymidine incorporation; type: cell-based; conditions: 2.5 µM, 24 h
# Outline: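 Each of the three cell lines was exposed to test compound at 2.5 µM for 24 h. [3H]-thymidine was then applied to monitor cellular DNA synthesis as the proliferation read-out.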
# [3] = system: protein synthesis in HeLa cells; assay: De novo protein synthesis by [35S]cysteine/methionine metabolic labeling; type: cell-based; conditions: for Effect on protein synthesis (translation): metabolic labeling 2 h
# Outline: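 HeLa cells were given varying concentrations of test compound with [35S]cysteine/methionine for 2 h. TCA-precipitated proteins were collected on PVDF membrane and scintillation counted. Cycloheximide served as translation-inhibitor control and actinomycin D as transcription-inhibitor control. Runs were in triplicate, with s.d. shown.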
# [4] = system: RNA synthesis in HeLa cells; assay: RNA synthesis; type: cell-based; conditions: [3H]uridine 2 h
# Outline: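 HeLa cells exposed to a range of test compound concentrations with [3H]uridine for 2 h. TCA-precipitated material on PVDF membrane quantified by scintillation counting. Actinomycin D and cycloheximide served as controls.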
# [5] = system: translation; conditions: cited from earlier work
# [6] = molecular target: eEF1A-mediated binding of aminoacyl-tRNA to ribosomes (Oryctolagus cuniculus, UniProt G1SNY0+G1T040); assay: eEF1A-dependent aminoacyl-tRNA binding; type: biochemical, rabbit; conditions: 200 µM compound
# Outline: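 89 pmol ribosomes in 20 mM HEPES pH 7.4, 100 mM KCl, 10 mM MgCl2, 1 mM DTT were mixed with 200 ng poly(U), 2.2 µg eEF1A, 150 µM GDPNP and 200 µM compound before 10 pmol [14C]Phe-tRNAPhe was added. After 10 min at 37 °C, samples were diluted, filtered through nitrocellulose, rinsed and scintillation counted (1 pmol = 1100 dpm).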
# [7] = molecular target: peptide bond formation on ribosomes (Oryctolagus cuniculus, UniProt G1SNY0+G1T040); assay: Peptidyl transfer; type: biochemical, rabbit; conditions: LTM even at millimolar concentrations
# [8] = molecular target: eEF2-mediated translocation (Oryctolagus cuniculus, UniProt G1SNY0+G1T040); assay: eEF2-dependent translocation; type: biochemical, rabbit; conditions: 200 µM compound
# [9] = molecular target: ribosomes, eEF1A and eEF2 (Oryctolagus cuniculus, UniProt G1SNY0+G1T040); assay: Polyphenylalanine synthesis on a poly; type: biochemical, rabbit; conditions: 200 µM
# [10] = molecular target: pre-assembled initiation complexes (Saccharomyces cerevisiae, UniProt P02406+P0CX27); assay: Reconstituted translation elongation, tripeptide; type: biochemical; conditions: 200 µM
# pre-assembled initiation complexes, sequence (P02406 2-149 limits assumed): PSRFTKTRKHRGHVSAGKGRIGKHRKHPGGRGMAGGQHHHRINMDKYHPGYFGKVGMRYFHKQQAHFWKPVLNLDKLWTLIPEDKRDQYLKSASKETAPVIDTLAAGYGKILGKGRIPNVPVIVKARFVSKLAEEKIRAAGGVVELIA
# pre-assembled initiation complexes, sequence (P0CX27 2-106 limits assumed): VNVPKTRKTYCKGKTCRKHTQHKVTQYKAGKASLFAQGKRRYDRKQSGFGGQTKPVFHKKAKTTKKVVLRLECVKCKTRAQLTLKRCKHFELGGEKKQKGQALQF
# [11] = system: cap-dependent and EMCV, HCV, CrPV IRES-mediated translation; assay: IRES dual luciferase reporter assay in rabbit reticulocyte lysate; type: biochemical; conditions: HCV and CrPV IRES reporters
# [12] = molecular target: ribosome on rabbit β-globin mRNA (Oryctolagus cuniculus, UniProt G1SNY0+G1T040); assay: Toeprinting on rabbit β-globin mRNA in rabbit reticulocyte lysate; type: biochemical; conditions: CHX 10 mM; LTM at 1/10,000th of the CHX concentration
# [13] = system: HEK 293T cells; assay: Polysome profiles in cells; type: cell-based; conditions: 30 min
# [14] = system: rabbit reticulocyte lysate with rabbit β-globin RNA; assay: Polysome profiles in vitro; type: biochemical; conditions: cell free system, 15 min
# [15] = system: breast cancer cell lines; assay: Proliferation of breast cancer cell lines by [3H]thymidine incorporation; type: cell-based; conditions: array of breast cancer cell lines, 24 h
# [16] = system: MCF10A; assay: Proliferation of non-tumorigenic breast cell line by [3H]thymidine incorporation; type: cell-based; conditions: 24 h
# [17] = system: MDA MB 231 tumors; assay: Mouse xenograft model; type: in vivo, female nude mice; conditions: 0.6 mg/kg every day for one month, intraperitoneal
# Outline: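 Two million MDA MB 231 cells were injected subcutaneously into female nude mice. Once tumours were palpable, mice received 0.6 mg/kg test compound or solvent alone daily for one month.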
# [18] = system: P388 lymphoma; conditions: cited from earlier work
# [19] = system: Candida; conditions: cited from earlier work
# [20] = molecular target: binding of deacylated tRNA to the E-site of ribosomes (Oryctolagus cuniculus, UniProt G1SNY0+G1T040); assay: Deacylated tRNA binding to ribosomes; design: species or system rabbit
# Outline: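 Deacylated tRNA was 3′-end labelled with [32P] and diluted to 80,000 cpm/pmol. Inhibitor was at graded concentrations; 4 µM unlabelled deacylated tRNA was the control. Samples were diluted with 1 ml buffer, filtered through nitrocellulose, washed 5× and scintillation counted.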
compound,measurement,setting,value
"CCOC(=O)CO[C@@H](CC(=O)[C@@H](C)/C=C(\C)[C@@H]1OC(=O)/C=C/CC/C=C/C=C\[C@@H]1C)CC1CC(=O)NC(=O)C1 [compound 36, Ethylacetyl-Lactimidomycin]",Effect of modification on translation inhibitory activity of LTM,[1],did not significantly decrease the activity
"C/C(=C\[C@H](C)C(=O)C[C@H](O)CC1CC(=O)NC(=O)C1)[C@@H]1OC(=O)CCCC/C=C/C=C\[C@@H]1C [compound 7, 2H Lactimidomycin]",Inhibition of cell proliferation ([3H]-thymidine incorporation),[2],highly active
"CO[C@H]1/C=C/CC/C=C/C(=O)O[C@@H](/C(C)=C/[C@H](C)C(=O)CCCC2CC(=O)NC(=O)C2)[C@@H](C)[C@@H]1O [Isomigrastatin, isomigrastatin]",Inhibition of cell proliferation ([3H]-thymidine incorporation),[2],highly active
same,Effect on protein synthesis (translation),[3],exclusively inhibited protein synthesis
same,Effect on transcription,[4],without a significant impact on transcription
C=C/C(C)=C/[C@H](C)C(=O)C[C@H](O)CC1CC(=O)NC(=O)C1 [Streptimidone],Inhibition of translation,[5],inhibits translation
"C/C(=C\[C@H](C)C(=O)C[C@H](O)CC1CC(=O)NC(=O)C1)[C@@H]1OC(=O)/C=C/CC/C=C/C=C\[C@@H]1C [LTM, lactimidomycin]",Inhibition of cell proliferation ([3H]-thymidine incorporation),[2],most potent inhibitor of cell proliferation; also recorded: highly active
same,Potency as inhibitor of translation relative to CHX,[3],about 10 fold
same,Effect on protein synthesis (translation),[3],exclusively inhibited protein synthesis
same,Effect on transcription,[4],without a significant impact on transcription
same,Effect on eEF1A-mediated binding of aminoacyl-tRNA,[6],not inhibited
same,Effect on peptide bond formation (methionyl-puromycin),[7],did not affect peptide bond formation
same,Effect on eEF2-mediated translocation (phenylalanyl puromycin formation),[8],inhibited phenylalanyl puromycin formation
same,Effect on polyphenylalanine synthesis,[9],inhibited polyphenylalanine synthesis
same,Effect on tripeptide formation,[10],greatly slowed down tripeptide formation
same,Effect on cap-dependent and IRES-mediated translation,[11],inhibited translation from all three constructs to a similar degree
same,"Toeprint titration, ribosome arrest",[12],arrested the ribosome on the start codon
same,Effect on polysome profile in cells,[13],large increase in 80S ribosomes accompanied by depletion of polysomes
same,Effect on polysome profile in vitro,[14],causing accumulation of 80S ribosomes
same,"IC50 concentrations, cell growth",[15],low nanomolar range
same,Inhibition of growth of non-tumorigenic cells,[16],higher doses were necessary
same,Effect on tumor growth in vivo,[17],appreciable effect on tumor growth
same,Survival of mice with P388 lymphoma,[18],extended the survival
same,Sensitivity of Candida,[19],resistant
"C[C@@H]1C[C@@H]([C@H](O)CC2CC(=O)NC(=O)C2)C(=O)[C@@H](C)C1 [CHX, cycloheximide, reference compound]",Effect on protein synthesis (translation),[3],strongly inhibited translation
same,Effect on transcription,[4],only affected transcription at very high doses
same,Effect on eEF1A-mediated binding of aminoacyl-tRNA,[6],not inhibited
same,Effect on eEF2-mediated translocation (phenylalanyl puromycin formation),[8],inhibited phenylalanyl puromycin formation
same,Effect on tripeptide formation,[10],"similar, albeit less pronounced effect"
same,Concentration causing a detectable decrease in the amount of bound tRNA,[20],10 mM
same,"Toeprint titration, ribosome arrest",[12],about half the ribosomal population to stop at the very first codon
same,Effect on polysome profile in cells,[13],little difference between CHX and solvent control
same,Effect on polysome profile in vitro,[14],causing accumulation of 80S ribosomes
"Cc1c2oc3c(C)ccc(C(=O)N[C@@H]4C(=O)N[C@H](C(C)C)C(=O)N5CCC[C@H]5C(=O)N(C)CC(=O)N(C)[C@@H](C(C)C)C(=O)O[C@@H]4C)c3nc-2c(C(=O)N[C@@H]2C(=O)N[C@H](C(C)C)C(=O)N3CCC[C@H]3C(=O)N(C)CC(=O)N(C)[C@@H](C(C)C)C(=O)O[C@@H]2C)c(N)c1=O [Actinomycin D, reference compound] (I: T[dV]P[Sar][NMeV] / II: T[dV]P[Sar][NMeV]; ester I:1-I:C, II:1-II:C; linker I:N-II:N via Actinocin(9to1))",Effect on protein synthesis (translation),[3],concomitantly blocked transcription and translation
same,Effect on transcription,[4],concomitantly blocked transcription and translation
"CO[C@H]1/C=C/CC/C=C/C(=O)O[C@H]([C@H](C)C(=O)CCCC2CC(=O)NC(=O)C2)/C(C)=C\[C@@H](C)[C@@H]1O [Migrastatin, migrastatin]",Inhibition of cell proliferation ([3H]-thymidine incorporation),[2],neither compound affected cell proliferation
same,Effect on protein synthesis (translation),[3],no inhibitory effect
"CSC[S@+]([O-])C[C@H](CO)NC(=O)/C=C/c1c(C)[nH]c(=O)[nH]c1=O [Sparsomycin, reference compound]",Effect on peptide bond formation (methionyl-puromycin),[7],prevented methyionyl-puromycin synthesis
"CO[C@H]1/C=C/CC/C=C/C(=O)O[C@@H](/C(C)=C/[C@H](C)C(=O)/C=C/CC2CC(=O)NC(=O)C2)[C@@H](C)[C@@H]1O [compound 8, Didehydro Isomigrastatin]",Inhibition of cell proliferation ([3H]-thymidine incorporation),[2],highly active
"CC(/C=C/C(C)=C/[C@@H]1Cc2nc(cs2)[C@@H](C)C[C@@H](N)CC(=O)O[C@@H](C)C/C(C)=C/C=C\C(=O)O1)=C\CN(C)C [PatA, Pateamine A, reference compound]",Effect on cap-dependent and IRES-mediated translation,[11],allowed translation off the HCV IRES
CO[C@@H](/C=C/CC/C=C/C(=O)O)[C@@H](O)[C@H](C)[C@@H](O)/C(C)=C/[C@H](C)C(=O)CCCC1CC(=O)NC(=O)C1 [Dorrigocin B],Inhibition of cell proliferation ([3H]-thymidine incorporation),[2],neither compound affected cell proliferation
same,Effect on protein synthesis (translation),[3],no inhibitory effect; also recorded: abolished any inhibitory activity
